Experimental data: ChEMBL document CHEMBL1955846, “Aminopyrimidinone cdc7 kinase inhibitors” (Bioorg Med Chem Lett, 2012)

What was measured:
[1] = molecular target: T1, CDC7/DBF4 (Cell division cycle 7-related protein kinase/Activator of S phase kinase) (Homo sapiens, UniProt O00311); test: Inhibition of human CDC7/DBF4 expressed using baculovirus expression system assessed as [33P]gamma-ATP incorporation into substrate after 60 mins by gamma counting
[2] = molecular target: T1, CDC7/DBF4 (Cell division cycle 7-related protein kinase/Activator of S phase kinase); test: Inhibition of CDC7/DBF4-mediated MCM2 phosphorylation in human HCT116 cells after 6 hrs by spectrophotometric analysis; type: cell-based, HCT-116
HCT-116 = test: Cytotoxicity against human HCT116 cells after 3 days by CellTitre Glo assay; type: functional, cell-based; conditions: HCT-116, 72 h
In short: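 HCT-116 cells seeded at 3000 cells per well and held 24 h at 37 °C. Next day, treated with serial dilutions of inhibitor. After 3 days, an equal volume of Cell Titer GLO was added and luminescence read. EC50 derived from the viability readout.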

T1 sequence (Q9UBU7 whole entry): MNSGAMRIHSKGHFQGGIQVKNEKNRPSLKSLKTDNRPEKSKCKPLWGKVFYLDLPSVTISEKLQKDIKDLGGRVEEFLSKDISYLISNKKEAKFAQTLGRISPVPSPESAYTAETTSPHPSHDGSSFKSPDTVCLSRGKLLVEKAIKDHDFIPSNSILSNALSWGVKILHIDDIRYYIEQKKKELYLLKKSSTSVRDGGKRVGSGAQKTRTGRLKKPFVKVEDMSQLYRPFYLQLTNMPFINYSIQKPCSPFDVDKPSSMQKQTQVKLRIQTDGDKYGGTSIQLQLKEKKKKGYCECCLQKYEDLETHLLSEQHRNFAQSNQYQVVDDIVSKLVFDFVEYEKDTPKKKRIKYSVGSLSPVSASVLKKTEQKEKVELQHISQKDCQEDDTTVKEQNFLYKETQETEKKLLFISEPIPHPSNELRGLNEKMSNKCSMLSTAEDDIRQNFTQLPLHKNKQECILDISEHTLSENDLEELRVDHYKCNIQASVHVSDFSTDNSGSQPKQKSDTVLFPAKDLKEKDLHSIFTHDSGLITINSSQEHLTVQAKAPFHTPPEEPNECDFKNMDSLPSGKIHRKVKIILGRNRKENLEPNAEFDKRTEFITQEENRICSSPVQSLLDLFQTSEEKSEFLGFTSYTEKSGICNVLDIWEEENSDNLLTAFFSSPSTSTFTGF
T1 sequence (O00311 whole entry): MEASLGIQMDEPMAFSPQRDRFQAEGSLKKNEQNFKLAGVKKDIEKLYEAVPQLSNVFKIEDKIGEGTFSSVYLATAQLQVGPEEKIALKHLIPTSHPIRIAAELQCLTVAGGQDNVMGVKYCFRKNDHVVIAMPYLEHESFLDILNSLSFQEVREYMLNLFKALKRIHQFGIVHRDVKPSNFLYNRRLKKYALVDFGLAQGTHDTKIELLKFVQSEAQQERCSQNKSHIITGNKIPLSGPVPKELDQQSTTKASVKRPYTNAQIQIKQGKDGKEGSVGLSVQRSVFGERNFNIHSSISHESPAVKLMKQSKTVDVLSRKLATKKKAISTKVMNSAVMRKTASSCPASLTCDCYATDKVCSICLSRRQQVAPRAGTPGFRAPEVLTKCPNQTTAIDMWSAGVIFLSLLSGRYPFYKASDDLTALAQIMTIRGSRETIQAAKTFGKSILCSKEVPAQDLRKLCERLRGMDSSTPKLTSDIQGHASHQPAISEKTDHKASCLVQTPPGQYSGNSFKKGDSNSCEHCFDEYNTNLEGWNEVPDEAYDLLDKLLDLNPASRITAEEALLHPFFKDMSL

Row | SMILES | Ki [1] | EC50 [2] | EC50 (HCT-116)
1 | O=c1cc(-c2cccnc2)nc(NC2CCCCC2)[nH]1 | > 1200 nM |  | 
2 | O=c1cc(-c2cn[nH]c2)nc(NC2CCCCC2)[nH]1 | 15 nM |  | 
3 | O=c1cc(-c2ccc3[nH]ncc3c2)nc(NC2CCCCC2)[nH]1 | 0.5 nM |  | 
4 | O=c1cc(-c2c[nH]c3ncccc23)nc(N2CCC(O)CC2)[nH]1 | 0.2 nM | 1780 nM | 6190 nM
5 | O=c1cc(-c2c[nH]c3ncccc23)nc(NC2CCCCC2)[nH]1 | < 0.07 nM | 60 nM | 103 nM
6 | O=c1nc(-c2c[nH]c3ncccc23)nc(NC2CCCCC2)[nH]1 | 0.3 nM |  | 
7 | O=c1cc(-c2c[nH]c3ncccc23)nc(NCc2ccccc2)[nH]1 | < 0.07 nM | 180 nM | 122 nM
8 | COC1CCN(c2nc(-c3c[nH]c4ncccc34)cc(=O)[nH]2)CC1 | 0.2 nM | 300 nM | 520 nM
9 | COCCN(CCOC)c1nc(-c2c[nH]c3ncccc23)cc(=O)[nH]1 | 0.18 nM | 60 nM | 2210 nM
10 | O=c1cc(-c2c[nH]c3ncccc23)nc(Nc2ccccc2)[nH]1 | 0.12 nM | 143 nM | 443 nM
11 | O=c1cc(-c2ccccc2)nc(NC2CCCCC2)[nH]1 | 230 nM |  | 
12 | O=c1cc(-c2c[nH]c3ncccc23)nc(N2CCOCC2)[nH]1 | 0.18 nM | 300 nM | 450 nM
13 | O=c1cc(-c2c[nH]c3ncccc23)nc(-c2ccccc2)[nH]1 | 0.25 nM | 410 nM | 830 nM
14 | O=c1cc(-c2c[nH]c3ncccc23)cc(NC2CCCCC2)[nH]1 | 0.5 nM |  | 
15 | Nc1nccc(-c2cc(=O)[nH]c(NC3CCCCC3)n2)n1 | 5 nM |  | 
16 | CN(c1nc(-c2c[nH]c3ncccc23)cc(=O)[nH]1)C1CCCCC1 | 0.09 nM | 15 nM | 106 nM
17 | O=c1cc(-c2c[nH]c3ncccc23)nc(NC(c2ccccc2)c2ccccc2)[nH]1 | 328 nM |  | 
18 | CN1CCC(Nc2nc(-c3c[nH]c4ncccc34)cc(=O)[nH]2)CC1 | 0.11 nM | 2610 nM | 7370 nM
19 | O=c1nc(-c2c[nH]c3ncccc23)cc(NC2CCCCC2)[nH]1 | 1.4 nM |  | 
20 | O=c1cc(NC2CCCCC2)cc(-c2c[nH]c3ncccc23)[nH]1 | 1.1 nM |  | 
21 | Oc1cc(NC2CCCCC2)nc(-c2c[nH]c3ncccc23)c1 | 5.4 nM |  | 
22 | O=c1cc(-c2c[nH]c3ncccc23)nc(NC2CCOCC2)[nH]1 | 0.14 nM | 300 nM | 2460 nM
